Tests used:
[1] = biological target: Serine/threonine-protein kinase DCLK1 (Homo sapiens) (UniProt O15075); assay: Inhibition of DCAMKL1 at 3 uM
[2] = biological target: Serine/threonine-protein kinase B-raf (Homo sapiens) (UniProt P15056); assay: Inhibition of BRAF at 3 uM
[3] = biological target: Dual specificity protein kinase CLK2 (Homo sapiens) (UniProt P49760); assay: Inhibition of CLK2 at 3 uM
[4] = biological target: Tyrosine-protein kinase Lck (Homo sapiens) (UniProt P06239); assay: Inhibition of LCK at 3 uM
[5] = biological target: Serine/threonine-protein kinase 35 (Homo sapiens) (UniProt Q8TDR2); assay: Inhibition of STK35 at 3 uM
Serine/threonine-protein kinase 35 (Homo sapiens), sequence (Q8TDR2 whole entry): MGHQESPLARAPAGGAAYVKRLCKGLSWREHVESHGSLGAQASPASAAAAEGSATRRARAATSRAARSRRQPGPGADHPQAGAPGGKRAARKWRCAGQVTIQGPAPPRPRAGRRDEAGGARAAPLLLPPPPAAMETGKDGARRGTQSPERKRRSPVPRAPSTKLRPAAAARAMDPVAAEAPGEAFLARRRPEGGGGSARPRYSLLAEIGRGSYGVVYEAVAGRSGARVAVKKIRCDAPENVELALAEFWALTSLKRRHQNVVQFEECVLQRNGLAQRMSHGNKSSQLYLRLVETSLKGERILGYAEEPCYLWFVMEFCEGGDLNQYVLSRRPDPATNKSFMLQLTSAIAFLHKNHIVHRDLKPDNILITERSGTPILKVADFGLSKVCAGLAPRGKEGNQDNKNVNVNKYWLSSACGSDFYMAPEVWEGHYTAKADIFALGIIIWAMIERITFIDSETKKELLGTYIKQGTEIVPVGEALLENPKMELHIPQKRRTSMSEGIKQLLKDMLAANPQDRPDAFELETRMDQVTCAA

[6] = biological target: Tyrosine-protein kinase BTK (Homo sapiens) (UniProt Q06187); assay: Inhibition of BTK at 3 uM
[7] = biological target: Serine/threonine-protein kinase pim-1 (Homo sapiens) (UniProt P11309); assay: Inhibition of PIM1 at 3 uM
Serine/threonine-protein kinase pim-1 (Homo sapiens), sequence (P11309 whole entry, looked up): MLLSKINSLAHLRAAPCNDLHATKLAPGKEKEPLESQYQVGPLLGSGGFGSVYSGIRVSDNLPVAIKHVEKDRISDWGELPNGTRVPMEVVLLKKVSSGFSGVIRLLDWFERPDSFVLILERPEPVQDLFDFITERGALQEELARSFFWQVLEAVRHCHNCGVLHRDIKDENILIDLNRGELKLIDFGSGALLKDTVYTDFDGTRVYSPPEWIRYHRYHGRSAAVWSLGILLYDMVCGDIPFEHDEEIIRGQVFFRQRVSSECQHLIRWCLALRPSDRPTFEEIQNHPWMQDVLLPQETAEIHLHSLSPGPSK

[8] = biological target: Dual specificity mitogen-activated protein kinase kinase 1 (Homo sapiens) (UniProt Q02750); assay: Inhibition of MEK1 at 3 uM
[9] = biological target: Calcium/calmodulin-dependent protein kinase type 1G (Homo sapiens) (UniProt Q96NX5); assay: Inhibition of CAMK1G at 3 uM
[10] = biological target: Protein kinase C delta type (Homo sapiens) (UniProt Q05655); assay: Inhibition of PRKCD at 3 uM
[11] = biological target: Phosphatidylinositol 4,5-bisphosphate 3-kinase catalytic subunit beta isoform (Homo sapiens) (UniProt P42338); assay: Inhibition of PIK3CB at 3 uM
[12] = biological target: Alpha-1B adrenergic receptor (Rattus norvegicus) (UniProt P15823); assay: Inhibition of rat adrenergic Alpha-1B receptor at 3 uM
[13] = tested on: Mast/stem cell growth factor receptor Kit (Homo sapiens), P10721 [V559D,T670I]; assay: Inhibition of KIT V559D,T670I mutant at 3 uM
[14] = biological target: Serine/threonine-protein kinase MRCK beta (Homo sapiens) (UniProt Q9Y5S2); assay: Inhibition of MRCKB at 3 uM
[15] = biological target: Muscarinic acetylcholine receptor M1 (Homo sapiens) (UniProt P11229); assay: Inhibition of human muscarinic M1 receptor at 3 uM
Method in brief: (§1)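 Counter-screen binding/enzyme panel at single 3 μM, n=2; results as percent inhibition. Species per target as listed (rat NMDA, GABAA sites; human receptors, transporters; rabbit ACE).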

[16] = biological target: Serine/threonine-protein kinase TAO1 (Homo sapiens) (UniProt Q7L7X3); assay: Inhibition of TAOK1 at 3 uM
[17] = biological target: RAC-alpha serine/threonine-protein kinase (Homo sapiens, UniProt P31749); assay: Inhibition of AKT1 after 55 mins
[18] = biological target: Cyclin-dependent kinase 11B (Homo sapiens) (UniProt P21127); assay: Inhibition of CDC2L1 at 3 uM
[19] = biological target: Phosphatidylinositol 4,5-bisphosphate 3-kinase catalytic subunit gamma isoform (Homo sapiens) (UniProt P48736); assay: Inhibition of PIK3CG at 3 uM
Phosphatidylinositol 4,5-bisphosphate 3-kinase catalytic subunit gamma isoform (Homo sapiens), sequence (P48736 whole entry, looked up, canonical isoform): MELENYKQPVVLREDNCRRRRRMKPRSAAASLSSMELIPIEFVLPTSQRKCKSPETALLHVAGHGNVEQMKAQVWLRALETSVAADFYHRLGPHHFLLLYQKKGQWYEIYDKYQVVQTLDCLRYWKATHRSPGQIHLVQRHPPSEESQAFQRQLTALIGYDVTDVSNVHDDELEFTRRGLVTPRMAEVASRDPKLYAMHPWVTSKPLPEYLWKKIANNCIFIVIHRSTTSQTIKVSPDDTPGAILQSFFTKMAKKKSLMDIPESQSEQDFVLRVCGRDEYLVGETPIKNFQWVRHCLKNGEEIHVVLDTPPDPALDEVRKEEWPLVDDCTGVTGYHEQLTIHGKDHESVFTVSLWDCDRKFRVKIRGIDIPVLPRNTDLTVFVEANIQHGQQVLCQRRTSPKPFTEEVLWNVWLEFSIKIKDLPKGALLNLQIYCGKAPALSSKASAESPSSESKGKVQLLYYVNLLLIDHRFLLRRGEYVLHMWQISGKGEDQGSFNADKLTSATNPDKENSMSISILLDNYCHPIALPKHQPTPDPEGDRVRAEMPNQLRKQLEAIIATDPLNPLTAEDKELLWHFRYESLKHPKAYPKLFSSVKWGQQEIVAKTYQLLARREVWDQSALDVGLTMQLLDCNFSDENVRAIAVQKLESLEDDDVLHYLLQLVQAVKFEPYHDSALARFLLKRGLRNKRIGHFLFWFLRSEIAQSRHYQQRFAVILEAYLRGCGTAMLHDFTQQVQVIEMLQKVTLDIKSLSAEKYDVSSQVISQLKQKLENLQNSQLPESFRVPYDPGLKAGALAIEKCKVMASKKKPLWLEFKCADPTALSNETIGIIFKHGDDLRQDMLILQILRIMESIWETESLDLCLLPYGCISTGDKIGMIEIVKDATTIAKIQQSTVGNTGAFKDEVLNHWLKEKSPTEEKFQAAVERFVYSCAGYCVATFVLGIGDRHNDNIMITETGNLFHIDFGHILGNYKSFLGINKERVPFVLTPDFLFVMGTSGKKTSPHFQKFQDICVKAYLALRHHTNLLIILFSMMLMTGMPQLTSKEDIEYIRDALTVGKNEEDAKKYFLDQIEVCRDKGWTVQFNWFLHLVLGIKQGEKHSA

[20] = biological target: Beta-2 adrenergic receptor (Homo sapiens) (UniProt P07550); assay: Inhibition of human adrenergic beta2 receptor at 3 uM; method in brief: as §1
[21] = biological target: Serine/threonine-protein kinase Nek6 (Homo sapiens) (UniProt Q9HC98); assay: Inhibition of NEK6 at 3 uM
Serine/threonine-protein kinase Nek6 (Homo sapiens), sequence (Q9HC98 whole entry): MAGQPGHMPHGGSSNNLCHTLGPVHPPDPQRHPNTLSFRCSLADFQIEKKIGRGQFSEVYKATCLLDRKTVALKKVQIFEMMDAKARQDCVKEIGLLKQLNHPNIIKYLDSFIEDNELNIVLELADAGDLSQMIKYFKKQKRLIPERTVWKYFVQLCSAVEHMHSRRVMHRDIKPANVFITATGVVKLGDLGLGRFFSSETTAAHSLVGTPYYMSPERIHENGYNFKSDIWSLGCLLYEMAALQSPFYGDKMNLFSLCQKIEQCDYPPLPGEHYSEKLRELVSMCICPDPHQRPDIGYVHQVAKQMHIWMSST

[22] = biological target: Activated CDC42 kinase 1 (Homo sapiens) (UniProt Q07912); assay: Inhibition of TNK2 at 3 uM
[23] = biological target: Tyrosine-protein kinase Yes (Homo sapiens) (UniProt P07947); assay: Inhibition of YES at 3 uM
[24] = biological target: RAC-gamma serine/threonine-protein kinase (Homo sapiens) (UniProt Q9Y243); assay: Inhibition of AKT3 at 3 uM
[25] = biological target: Epithelial discoidin domain-containing receptor 1 (Homo sapiens) (UniProt Q08345); assay: Inhibition of DDR1 at 3 uM
[26] = biological target: Serine/threonine-protein kinase D1 (Homo sapiens) (UniProt Q15139); assay: Inhibition of PRKD1 at 3 uM
[27] = biological target: Mitogen-activated protein kinase kinase kinase 20 (Homo sapiens) (UniProt Q9NYL2); assay: Inhibition of ZAK at 3 uM
[28] = biological target: Myosin-IIIa (Homo sapiens) (UniProt Q8NEV4); assay: Inhibition of MYO3A at 3 uM
Myosin-IIIa (Homo sapiens), sequence (Q8NEV4 whole entry): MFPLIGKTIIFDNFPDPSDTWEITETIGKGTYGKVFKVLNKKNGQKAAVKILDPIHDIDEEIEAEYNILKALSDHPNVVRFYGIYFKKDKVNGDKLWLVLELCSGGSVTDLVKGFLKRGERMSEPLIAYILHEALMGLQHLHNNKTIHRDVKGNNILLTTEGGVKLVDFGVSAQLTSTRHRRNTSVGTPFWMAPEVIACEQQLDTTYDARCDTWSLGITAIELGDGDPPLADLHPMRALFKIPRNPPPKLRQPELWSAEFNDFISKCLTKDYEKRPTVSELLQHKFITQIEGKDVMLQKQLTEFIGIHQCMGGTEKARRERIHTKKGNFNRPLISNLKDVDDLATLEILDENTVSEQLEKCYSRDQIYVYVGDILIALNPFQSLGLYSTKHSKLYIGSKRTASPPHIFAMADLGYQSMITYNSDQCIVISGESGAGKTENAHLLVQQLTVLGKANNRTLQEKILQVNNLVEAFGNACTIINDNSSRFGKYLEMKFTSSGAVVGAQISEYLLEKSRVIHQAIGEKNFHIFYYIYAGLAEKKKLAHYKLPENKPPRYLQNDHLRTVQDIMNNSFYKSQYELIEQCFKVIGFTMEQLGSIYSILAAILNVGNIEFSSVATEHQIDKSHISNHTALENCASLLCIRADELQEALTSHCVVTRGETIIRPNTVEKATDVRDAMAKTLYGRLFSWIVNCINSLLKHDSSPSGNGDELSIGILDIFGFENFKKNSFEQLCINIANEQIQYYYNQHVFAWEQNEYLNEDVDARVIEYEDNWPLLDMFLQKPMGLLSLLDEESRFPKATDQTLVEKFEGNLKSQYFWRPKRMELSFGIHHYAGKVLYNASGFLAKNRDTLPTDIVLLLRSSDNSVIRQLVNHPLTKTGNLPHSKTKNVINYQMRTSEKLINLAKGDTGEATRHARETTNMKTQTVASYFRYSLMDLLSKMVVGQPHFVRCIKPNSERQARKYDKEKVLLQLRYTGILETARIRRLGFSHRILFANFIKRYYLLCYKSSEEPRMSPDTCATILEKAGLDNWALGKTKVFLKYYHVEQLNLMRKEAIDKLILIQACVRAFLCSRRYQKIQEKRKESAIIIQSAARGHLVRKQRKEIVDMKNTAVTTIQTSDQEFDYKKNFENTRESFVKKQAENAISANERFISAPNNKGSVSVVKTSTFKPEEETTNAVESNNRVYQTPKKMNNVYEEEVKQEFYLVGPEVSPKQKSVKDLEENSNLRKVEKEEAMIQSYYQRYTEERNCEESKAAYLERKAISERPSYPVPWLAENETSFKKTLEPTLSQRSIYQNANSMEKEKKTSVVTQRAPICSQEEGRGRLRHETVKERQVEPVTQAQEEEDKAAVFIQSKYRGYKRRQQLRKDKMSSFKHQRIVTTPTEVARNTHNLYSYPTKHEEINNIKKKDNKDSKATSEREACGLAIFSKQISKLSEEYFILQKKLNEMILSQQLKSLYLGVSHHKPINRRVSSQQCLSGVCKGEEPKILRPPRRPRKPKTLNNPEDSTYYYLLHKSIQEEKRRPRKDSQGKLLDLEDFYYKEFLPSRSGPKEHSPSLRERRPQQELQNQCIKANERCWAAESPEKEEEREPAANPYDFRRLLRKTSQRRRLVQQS

[29] = biological target: Tyrosine-protein kinase SYK (Homo sapiens) (UniProt P43405); assay: Inhibition of SYK at 3 uM
[30] = biological target: Serine/threonine-protein kinase Chk2 (Homo sapiens) (UniProt O96017); assay: Inhibition of CHEK2 at 3 uM
[31] = biological target: Hepatocyte growth factor receptor (Homo sapiens) (UniProt P08581); assay: Inhibition of MET at 3 uM
[32] = biological target: D(3) dopamine receptor (Homo sapiens) (UniProt P35462); assay: Inhibition of human dopamine D3 receptor at 3 uM; method in brief: as §1
[33] = biological target: Serine/threonine-protein kinase 26 (Homo sapiens) (UniProt Q9P289); assay: Inhibition of MST4 at 3 uM
Sus scrofa = organism: Sus scrofa; settings: 25 uM
[34] = biological target: Casein kinase I isoform gamma-3 (Homo sapiens) (UniProt Q9Y6M4); assay: Inhibition of CSNK1G3 at 3 uM
[35] = biological target: Casein kinase II subunit alpha (Homo sapiens) (UniProt P68400); assay: Inhibition of CSNK2A1 at 3 uM
[36] = biological target: Discoidin domain-containing receptor 2 (Homo sapiens) (UniProt Q16832); assay: Inhibition of DDR2 at 3 uM
[37] = biological target: Dual specificity protein kinase CLK4 (Homo sapiens) (UniProt Q9HAZ1); assay: Inhibition of CLK4 at 3 uM
[38] = biological target: Adenosine receptor A3 (Homo sapiens) (UniProt P0DMS8); assay: Inhibition of human adenosine A3 receptor at 3 uM; method in brief: as §1
[39] = biological target: Tyrosine-protein kinase ABL2 (Homo sapiens) (UniProt P42684); assay: Inhibition of ABL2 at 3 uM
[40] = biological target: Bone morphogenetic protein receptor type-1A (Homo sapiens) (UniProt P36894); assay: Inhibition of BMPR1A at 3 uM
[41] = biological target: Pro-epidermal growth factor (Homo sapiens) (UniProt P01133); assay: Inhibition of human EGF at 3 uM; method in brief: as §1
Pro-epidermal growth factor (Homo sapiens), sequence (P01133 whole entry): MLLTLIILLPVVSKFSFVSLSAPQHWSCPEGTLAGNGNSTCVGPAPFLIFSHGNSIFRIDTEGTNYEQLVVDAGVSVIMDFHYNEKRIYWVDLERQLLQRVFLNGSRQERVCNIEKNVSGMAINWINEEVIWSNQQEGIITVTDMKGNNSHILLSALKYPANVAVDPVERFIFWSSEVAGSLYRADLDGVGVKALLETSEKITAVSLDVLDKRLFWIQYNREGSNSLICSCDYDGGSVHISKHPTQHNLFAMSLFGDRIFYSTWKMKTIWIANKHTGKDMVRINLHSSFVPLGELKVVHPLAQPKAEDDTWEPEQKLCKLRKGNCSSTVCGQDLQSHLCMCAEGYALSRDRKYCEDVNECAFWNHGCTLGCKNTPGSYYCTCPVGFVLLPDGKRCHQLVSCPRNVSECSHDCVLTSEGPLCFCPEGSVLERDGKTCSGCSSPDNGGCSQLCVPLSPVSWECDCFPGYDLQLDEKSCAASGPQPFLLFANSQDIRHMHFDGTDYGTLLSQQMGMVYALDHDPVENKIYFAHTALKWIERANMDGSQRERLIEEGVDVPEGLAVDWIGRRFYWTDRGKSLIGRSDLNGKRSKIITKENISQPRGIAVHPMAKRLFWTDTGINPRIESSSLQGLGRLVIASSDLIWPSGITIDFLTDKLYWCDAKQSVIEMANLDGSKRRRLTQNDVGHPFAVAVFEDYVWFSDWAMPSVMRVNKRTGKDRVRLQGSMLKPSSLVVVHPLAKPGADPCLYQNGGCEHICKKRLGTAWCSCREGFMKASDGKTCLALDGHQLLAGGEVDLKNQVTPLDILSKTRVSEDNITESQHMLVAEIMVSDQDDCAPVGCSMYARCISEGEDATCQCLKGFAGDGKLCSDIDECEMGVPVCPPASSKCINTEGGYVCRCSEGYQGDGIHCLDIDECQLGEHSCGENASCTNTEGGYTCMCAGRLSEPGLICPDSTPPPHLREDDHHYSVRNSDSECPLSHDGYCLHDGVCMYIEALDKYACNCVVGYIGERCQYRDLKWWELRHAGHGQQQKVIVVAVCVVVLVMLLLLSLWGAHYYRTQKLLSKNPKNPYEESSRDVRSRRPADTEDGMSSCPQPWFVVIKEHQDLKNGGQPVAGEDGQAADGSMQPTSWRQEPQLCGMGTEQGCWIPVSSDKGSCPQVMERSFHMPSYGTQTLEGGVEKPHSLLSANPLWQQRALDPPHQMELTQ

[42] = biological target: Mitogen-activated protein kinase kinase kinase kinase 5 (Homo sapiens) (UniProt Q9Y4K4); assay: Inhibition of MAP4K5 at 3 uM
[43] = biological target: Calcium/calmodulin-dependent protein kinase type II subunit delta (Homo sapiens) (UniProt Q13557); assay: Inhibition of CAMK2D at 3 uM
[44] = biological target: Mitogen-activated protein kinase 10 (Homo sapiens) (UniProt P53779); assay: Inhibition of JNK3 at 3 uM
[45] = tested on: eIF-2-alpha kinase GCN2 (Homo sapiens), Q9P2K8 [S808G]; assay: Inhibition of GCN2 Kin.Dom.2,S808G mutant at 3 uM

In the case of `CN(C)CCOc1cc(-c2cn[nH]c2)ccc1NC(=O)C1COc2ccccc2O1` (stereo unspecified) [SR-3677], the inhibition [1] is reported as < 10%, the inhibition [2] is reported as < 10% and the inhibition [3] is reported as 70%. The inhibition [4] was < 10%, the inhibition [5] was < 10% and the inhibition [6] was < 10%. The inhibition [7] was < 10%, the inhibition [8] was < 10% and the inhibition [9] was < 10%. The inhibition [10] was < 10%, the inhibition [11] was < 10% and the inhibition [12] was 68%. The inhibition [13] was < 10%, the inhibition [14] was < 10% and the inhibition [15] was 6%. For the same compound, the inhibition [16] was < 10%, the IC50 [17] was 7.49 µM and the inhibition [18] was < 10%. The inhibition [19] was < 10%, the inhibition [20] was 19% and the inhibition [21] was < 10%. For the same compound, the inhibition [22] was < 10%, the inhibition [23] was < 10% and the inhibition [24] was 77%. The inhibition [25] was < 10%, the inhibition [26] was < 10% and the inhibition [27] was < 10%. For the same compound, the inhibition [28] was < 10%, the inhibition [29] was < 10% and the inhibition [30] was < 10%. For the same compound, the inhibition [31] was < 10%, the inhibition [32] was 15% and the inhibition [33] was < 10%. For the same compound, the inhibition (Sus scrofa) was 90%, the inhibition [34] was < 10% and the inhibition [35] was < 10%. The inhibition [36] was < 10%, the inhibition [37] was 90% and the inhibition [38] was -4%. The inhibition [39] was < 10%, the inhibition [40] was < 10% and the inhibition [41] was -1%. For the same compound, the inhibition [42] was < 10%, the inhibition [43] was < 10% and the inhibition [44] was < 10%. For the same compound, the inhibition [45] was < 10%.

Source: ChEMBL document CHEMBL1142492 (J Med Chem, 2008)
